pIC50: −log10 of the molar value. Calls of active or inactive are those of the source. The calls are words filed in the database; no cut-off is given here.
How the values were obtained:
[1] = biological target: Mitogen-activated protein kinase 8 (Homo sapiens, UniProt P45983); assay: Inhibition of JNK1 by time resolved fluorescence assay
[2] = biological target: Mitogen-activated protein kinase 10 (Homo sapiens, UniProt P53779); assay: Inhibition of JNK3 by time resolved fluorescence assay
[3] = Inhibition of p38 kinase by time resolved fluorescence assay
Method in brief: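 Commercial recombinant p38 in a homogeneous time-resolved fluorescence biochemical assay run per an earlier protocol. IC50 is the average of three or more experiments.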

CYP2C9 = CYP2C9 (Homo sapiens, UniProt P11712); assay: Inhibition of human CYP2C9 at 10 uM after 15 mins; assay type: ADME
CYP2D6 = CYP2D6 (Homo sapiens, UniProt P10635); assay: Inhibition of human CYP2D6 at 10 uM after 15 mins; assay type: ADME
CYP3A4 = CYP3A4 (Homo sapiens, UniProt P08684); assay: Inhibition of human CYP3A4 at 10 uM after 15 mins; assay type: ADME
CYP1A2 = biological target: T1, CYP1A2 (Homo sapiens, UniProt P05177); assay: Inhibition of human CYP1A2 at 10 uM after 15 mins; assay type: ADME
T1 sequence (P05177 whole entry): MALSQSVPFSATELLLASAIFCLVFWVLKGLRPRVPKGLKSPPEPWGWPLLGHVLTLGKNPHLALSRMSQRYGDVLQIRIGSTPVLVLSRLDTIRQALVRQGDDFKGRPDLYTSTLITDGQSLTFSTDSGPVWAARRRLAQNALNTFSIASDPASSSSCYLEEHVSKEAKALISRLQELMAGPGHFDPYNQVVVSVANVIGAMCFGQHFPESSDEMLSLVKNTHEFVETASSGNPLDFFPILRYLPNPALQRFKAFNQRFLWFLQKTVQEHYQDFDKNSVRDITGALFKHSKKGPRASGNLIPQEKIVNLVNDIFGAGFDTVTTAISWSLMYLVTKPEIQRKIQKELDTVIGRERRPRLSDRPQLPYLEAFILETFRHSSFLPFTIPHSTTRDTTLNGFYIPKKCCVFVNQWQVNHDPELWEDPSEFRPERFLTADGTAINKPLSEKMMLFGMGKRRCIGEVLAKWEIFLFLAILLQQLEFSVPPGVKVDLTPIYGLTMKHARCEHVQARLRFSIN

[4] = Metabolic stability in mouse liver microsomes at 1 uM by LC-MS/MS analysis; assay type: ADME, Microsome
Liver microsomes [5] = assay: Metabolic stability in rat liver microsomes at 1 uM by LC-MS/MS analysis; assay type: ADME, Microsome
Liver microsomes [6] = assay: Metabolic stability in human liver microsomes at 1 uM by LC-MS/MS analysis; assay type: ADME, Microsome
[7] = Plasma clearance in Sprague-Dawley rat at 1 mg/kg, iv and 2 mg/kg, po; assay type: ADME, organism-based
Method in brief: (§1)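 Sprague-Dawley rats (n = 3) given 1 mg/kg i.v. and 2 mg/kg oral gavage. Blood was drawn into EDTA at 5, 15, 30 min and 1, 2, 4, 6, 8 h. Plasma proteins were precipitated with acetonitrile and drug was measured by LC-MS/MS. Cmax, AUC, t1/2, CL, Vd and oral bioavailability came from noncompartmental analysis.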

[8] = Half life in Sprague-Dawley rat at 1 mg/kg, iv and 2 mg/kg, po; assay type: ADME, organism-based; conditions: in vivo; method in brief: as §1
[9] = Volume of distribution in Sprague-Dawley rat at 1 mg/kg, iv and 2 mg/kg, po; assay type: ADME, organism-based; conditions: in vivo; method in brief: as §1
[10] = AUC in Sprague-Dawley rat at 2 mg/kg, po; assay type: ADME, organism-based; design: dose 2 mg/kg, route oral; conditions: plasma
[11] = Cmax in Sprague-Dawley rat at 2 mg/kg, po; assay type: ADME, organism-based; design: dose 2 mg/kg, route oral; conditions: in vivo
Rattus norvegicus = assay: Oral bioavailability in Sprague-Dawley rat at 2 mg/kg; assay type: ADME, organism-based; conditions: in vivo; method in brief: as §1
[12] = Inhibition of c-jun phosphorylation in rat INS-1 cells; assay type: cell-based; conditions: INS1
[13] = Inhibition of streptozotocin-induced H2O2 production in rat INS1(823/13) cells treated 30 mins before streptozotocin challenge measured after 4 hrs; assay type: functional, cell-based
Method in brief: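 Rat insulinoma INS1 823/13 cells in RPMI 1640 with 10% FBS were plated and left overnight at 37 °C. Compound in DMSO was added 30 min before 4 mM STZ and kept through 4 h of STZ at 37 °C. Cells were loaded with 5 μM CM-H2DCFDA for 1 h, and fluorescence was read at 495/525 nm. Signal was normalized to STZ alone. A 12-point curve was fitted by four-parameter regression over four biological replicates run in duplicate.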

[14] = biological target: Dual specificity mitogen-activated protein kinase kinase 7 (Homo sapiens) (UniProt O14733); assay: Inhibition of MKK7 at 3 uM
[15] = biological target: Dual specificity mitogen-activated protein kinase kinase 4 (Homo sapiens) (UniProt P45985); assay: Inhibition of MKK4 at 3 uM
[16] = biological target: Mitogen-activated protein kinase kinase kinase 9 (Homo sapiens) (UniProt P80192); assay: Inhibition of MLK1 at 3 uM
Method in brief: (§2)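 Counterscreen in a biochemical panel of 400 kinases. Each kinase was tested at a single inhibitor level of 3 μM, and percent inhibition was recorded.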

[17] = biological target: Mitogen-activated protein kinase kinase kinase 10 (Homo sapiens) (UniProt Q02779); assay: Inhibition of MLK2 at 3 uM; method in brief: as §2
[18] = biological target: Mitogen-activated protein kinase kinase kinase 11 (Homo sapiens) (UniProt Q16584); assay: Inhibition of MLK3 at 3 uM; method in brief: as §2
[19] = biological target: Mitogen-activated protein kinase kinase kinase 1 (Homo sapiens) (UniProt Q13233); assay: Inhibition of MAPK3K1 at 3 uM; method in brief: as §2
[20] = biological target: Mitogen-activated protein kinase kinase kinase 2 (Homo sapiens) (UniProt Q9Y2U5); assay: Inhibition of MAPK3K2 at 3 uM; method in brief: as §2
[21] = biological target: Mitogen-activated protein kinase kinase kinase 3 (Homo sapiens) (UniProt Q99759); assay: Inhibition of MAPK3K3 at 3 uM; method in brief: as §2
[22] = biological target: Mitogen-activated protein kinase kinase kinase 4 (Homo sapiens) (UniProt Q9Y6R4); assay: Inhibition of MAPK3K4 at 3 uM; method in brief: as §2
[23] = biological target: Mitogen-activated protein kinase kinase kinase 5 (Homo sapiens) (UniProt Q99683); assay: Inhibition of ASK1 at 3 uM
Jurkat = assay: Inhibition of IL-2 release in human Jurkat cells at 10 uM; assay type: functional
[24] = Selectivity ratio of IC50 for JNK1 over IC50 for p38 kinase
[25] = Selectivity ratio of IC50 for JNK3 over IC50 for p38 kinase
Plasma [26] = assay: Protein binding in mouse plasma; assay type: ADME, cell-free
Plasma [27] = assay: Protein binding in rat plasma; assay type: ADME, cell-free
Plasma [28] = assay: Protein binding in dog plasma; assay type: ADME, cell-free, Canis lupus familiaris
Plasma [29] = assay: Protein binding in monkey plasma; assay type: ADME, cell-free, Macaca mulatta; conditions: rhesus monkey
Plasma [30] = assay: Protein binding in human plasma; assay type: ADME, cell-free

Mitogen-activated protein kinase 8, sequence (P45983 whole entry): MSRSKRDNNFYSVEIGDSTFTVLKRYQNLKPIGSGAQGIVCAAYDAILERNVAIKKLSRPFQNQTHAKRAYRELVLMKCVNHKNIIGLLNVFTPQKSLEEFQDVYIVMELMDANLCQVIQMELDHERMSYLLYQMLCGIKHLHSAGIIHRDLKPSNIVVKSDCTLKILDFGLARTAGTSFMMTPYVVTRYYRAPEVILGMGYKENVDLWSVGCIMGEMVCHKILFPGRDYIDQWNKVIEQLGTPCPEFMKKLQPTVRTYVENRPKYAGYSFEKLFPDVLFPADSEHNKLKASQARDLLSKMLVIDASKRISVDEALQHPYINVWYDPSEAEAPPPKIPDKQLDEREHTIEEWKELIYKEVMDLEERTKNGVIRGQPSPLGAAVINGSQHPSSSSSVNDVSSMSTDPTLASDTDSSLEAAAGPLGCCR
CYP2D6, sequence (P10635 whole entry): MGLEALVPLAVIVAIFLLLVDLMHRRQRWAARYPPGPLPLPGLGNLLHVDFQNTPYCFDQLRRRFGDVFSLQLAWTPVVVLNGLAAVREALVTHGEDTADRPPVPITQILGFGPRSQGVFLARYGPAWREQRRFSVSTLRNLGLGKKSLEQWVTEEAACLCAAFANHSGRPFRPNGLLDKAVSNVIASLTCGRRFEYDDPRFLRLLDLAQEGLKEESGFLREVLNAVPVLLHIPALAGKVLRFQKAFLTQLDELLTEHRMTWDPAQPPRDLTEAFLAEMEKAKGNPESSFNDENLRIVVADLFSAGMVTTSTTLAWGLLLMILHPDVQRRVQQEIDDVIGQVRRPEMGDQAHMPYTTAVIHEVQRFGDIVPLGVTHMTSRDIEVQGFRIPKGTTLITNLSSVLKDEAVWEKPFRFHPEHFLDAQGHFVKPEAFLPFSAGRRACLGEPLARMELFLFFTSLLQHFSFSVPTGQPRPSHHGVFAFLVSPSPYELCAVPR
Mitogen-activated protein kinase 10, sequence (P53779 whole entry): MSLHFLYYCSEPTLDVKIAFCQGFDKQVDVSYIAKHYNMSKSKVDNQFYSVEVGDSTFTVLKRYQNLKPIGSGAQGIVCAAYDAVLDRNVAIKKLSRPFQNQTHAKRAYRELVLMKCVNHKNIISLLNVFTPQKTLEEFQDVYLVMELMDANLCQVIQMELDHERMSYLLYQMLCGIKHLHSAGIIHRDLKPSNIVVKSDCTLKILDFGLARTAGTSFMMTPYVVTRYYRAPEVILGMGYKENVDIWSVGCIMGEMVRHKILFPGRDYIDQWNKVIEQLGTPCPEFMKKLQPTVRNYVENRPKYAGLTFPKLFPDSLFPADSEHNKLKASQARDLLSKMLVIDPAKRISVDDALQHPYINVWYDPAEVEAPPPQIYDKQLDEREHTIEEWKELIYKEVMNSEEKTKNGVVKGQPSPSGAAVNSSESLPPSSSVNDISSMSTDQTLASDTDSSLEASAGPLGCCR
CYP3A4, sequence (P08684 whole entry): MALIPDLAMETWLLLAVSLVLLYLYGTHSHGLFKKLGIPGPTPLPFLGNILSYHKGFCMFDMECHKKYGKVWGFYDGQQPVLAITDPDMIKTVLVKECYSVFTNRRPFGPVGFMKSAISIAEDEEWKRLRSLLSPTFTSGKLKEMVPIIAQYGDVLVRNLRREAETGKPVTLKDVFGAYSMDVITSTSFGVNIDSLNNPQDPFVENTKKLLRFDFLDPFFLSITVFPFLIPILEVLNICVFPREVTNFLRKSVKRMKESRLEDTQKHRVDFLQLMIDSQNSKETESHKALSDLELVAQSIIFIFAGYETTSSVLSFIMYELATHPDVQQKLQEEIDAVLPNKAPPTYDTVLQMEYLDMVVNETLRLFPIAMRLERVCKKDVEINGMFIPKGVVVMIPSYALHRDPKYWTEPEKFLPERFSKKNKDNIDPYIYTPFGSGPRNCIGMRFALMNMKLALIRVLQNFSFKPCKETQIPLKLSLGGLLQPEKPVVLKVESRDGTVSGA
CYP2C9, sequence (P11712 whole entry): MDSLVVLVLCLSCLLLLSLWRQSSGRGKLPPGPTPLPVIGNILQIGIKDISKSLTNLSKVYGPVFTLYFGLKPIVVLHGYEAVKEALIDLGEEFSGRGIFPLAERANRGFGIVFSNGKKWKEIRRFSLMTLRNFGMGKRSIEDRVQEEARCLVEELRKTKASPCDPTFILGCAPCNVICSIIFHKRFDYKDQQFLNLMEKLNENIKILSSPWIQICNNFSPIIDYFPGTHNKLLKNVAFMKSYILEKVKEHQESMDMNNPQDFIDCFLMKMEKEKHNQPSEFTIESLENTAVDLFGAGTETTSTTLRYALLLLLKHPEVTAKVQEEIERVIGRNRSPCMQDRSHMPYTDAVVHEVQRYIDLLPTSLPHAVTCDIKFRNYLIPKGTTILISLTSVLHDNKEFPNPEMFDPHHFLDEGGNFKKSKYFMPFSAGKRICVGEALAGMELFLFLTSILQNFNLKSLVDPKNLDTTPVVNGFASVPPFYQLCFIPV
Mitogen-activated protein kinase kinase kinase 9 (Homo sapiens), sequence (P80192 whole entry, looked up): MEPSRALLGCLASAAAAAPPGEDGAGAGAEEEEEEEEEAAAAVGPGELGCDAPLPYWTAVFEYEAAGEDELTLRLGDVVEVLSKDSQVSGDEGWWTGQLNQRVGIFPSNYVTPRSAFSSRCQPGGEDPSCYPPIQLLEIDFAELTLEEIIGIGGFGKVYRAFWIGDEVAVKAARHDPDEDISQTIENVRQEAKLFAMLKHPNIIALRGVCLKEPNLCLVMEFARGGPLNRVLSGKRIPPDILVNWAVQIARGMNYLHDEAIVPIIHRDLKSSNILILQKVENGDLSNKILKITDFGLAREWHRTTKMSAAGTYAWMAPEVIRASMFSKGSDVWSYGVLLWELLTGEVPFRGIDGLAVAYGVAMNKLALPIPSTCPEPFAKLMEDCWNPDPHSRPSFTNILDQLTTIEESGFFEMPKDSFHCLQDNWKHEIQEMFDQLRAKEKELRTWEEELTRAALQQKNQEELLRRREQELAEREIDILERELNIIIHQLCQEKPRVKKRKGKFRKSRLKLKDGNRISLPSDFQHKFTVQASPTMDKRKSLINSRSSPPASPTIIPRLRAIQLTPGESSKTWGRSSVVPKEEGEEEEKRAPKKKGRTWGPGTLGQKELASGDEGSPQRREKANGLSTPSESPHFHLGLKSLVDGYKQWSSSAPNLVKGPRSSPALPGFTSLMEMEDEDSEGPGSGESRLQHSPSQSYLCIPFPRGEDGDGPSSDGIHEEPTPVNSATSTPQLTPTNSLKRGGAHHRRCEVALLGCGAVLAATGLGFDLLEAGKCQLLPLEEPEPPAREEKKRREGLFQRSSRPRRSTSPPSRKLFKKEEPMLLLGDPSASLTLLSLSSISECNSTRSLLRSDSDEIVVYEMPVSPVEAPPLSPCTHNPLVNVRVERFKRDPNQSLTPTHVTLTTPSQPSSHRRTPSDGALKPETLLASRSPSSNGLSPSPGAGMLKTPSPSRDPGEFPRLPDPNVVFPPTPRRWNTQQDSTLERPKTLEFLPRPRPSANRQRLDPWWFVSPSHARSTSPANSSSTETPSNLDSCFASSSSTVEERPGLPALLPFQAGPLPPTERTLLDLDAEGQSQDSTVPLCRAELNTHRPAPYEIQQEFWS
Dual specificity mitogen-activated protein kinase kinase 7 (Homo sapiens), sequence (O14733 whole entry): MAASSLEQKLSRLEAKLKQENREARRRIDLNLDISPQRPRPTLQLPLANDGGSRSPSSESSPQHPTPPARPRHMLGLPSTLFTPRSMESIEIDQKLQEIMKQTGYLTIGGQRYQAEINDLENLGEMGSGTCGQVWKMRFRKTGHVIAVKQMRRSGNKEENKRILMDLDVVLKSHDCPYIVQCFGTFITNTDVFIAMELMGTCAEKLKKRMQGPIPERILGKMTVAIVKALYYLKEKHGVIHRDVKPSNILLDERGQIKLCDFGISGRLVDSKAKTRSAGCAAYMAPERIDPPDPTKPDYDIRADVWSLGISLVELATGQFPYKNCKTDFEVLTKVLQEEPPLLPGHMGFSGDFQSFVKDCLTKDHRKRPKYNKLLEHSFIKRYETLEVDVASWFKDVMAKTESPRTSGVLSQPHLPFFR
Mitogen-activated protein kinase kinase kinase 2 (Homo sapiens), sequence (Q9Y2U5 whole entry): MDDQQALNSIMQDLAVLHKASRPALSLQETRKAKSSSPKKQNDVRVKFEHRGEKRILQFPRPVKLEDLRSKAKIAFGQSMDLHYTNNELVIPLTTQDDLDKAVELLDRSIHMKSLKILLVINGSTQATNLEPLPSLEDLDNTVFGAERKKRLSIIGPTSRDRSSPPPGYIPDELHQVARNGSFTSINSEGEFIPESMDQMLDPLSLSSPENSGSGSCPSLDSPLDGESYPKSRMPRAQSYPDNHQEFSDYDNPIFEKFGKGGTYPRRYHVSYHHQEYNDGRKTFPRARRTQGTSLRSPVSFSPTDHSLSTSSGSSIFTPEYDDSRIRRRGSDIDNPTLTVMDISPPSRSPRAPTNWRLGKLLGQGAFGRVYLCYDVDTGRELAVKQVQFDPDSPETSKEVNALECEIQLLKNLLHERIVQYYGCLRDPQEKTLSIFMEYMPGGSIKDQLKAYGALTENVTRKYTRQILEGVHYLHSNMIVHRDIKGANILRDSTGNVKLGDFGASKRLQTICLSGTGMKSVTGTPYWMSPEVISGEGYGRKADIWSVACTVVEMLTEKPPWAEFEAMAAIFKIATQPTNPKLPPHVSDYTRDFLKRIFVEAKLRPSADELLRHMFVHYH
Dual specificity mitogen-activated protein kinase kinase 4 (Homo sapiens), sequence (P45985 whole entry): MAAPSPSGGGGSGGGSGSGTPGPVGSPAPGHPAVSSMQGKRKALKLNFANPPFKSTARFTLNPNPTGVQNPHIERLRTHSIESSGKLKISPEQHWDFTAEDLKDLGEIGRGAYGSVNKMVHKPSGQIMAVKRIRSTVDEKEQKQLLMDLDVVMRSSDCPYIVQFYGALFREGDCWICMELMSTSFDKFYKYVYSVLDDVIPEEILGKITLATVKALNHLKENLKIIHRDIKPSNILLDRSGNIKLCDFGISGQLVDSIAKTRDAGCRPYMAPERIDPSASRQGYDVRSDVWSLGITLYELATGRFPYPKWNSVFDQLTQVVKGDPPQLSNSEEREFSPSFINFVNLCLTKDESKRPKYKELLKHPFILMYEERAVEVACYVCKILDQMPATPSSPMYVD

Compound	pIC50 [1]	pIC50 [2]	pIC50 [3]	inhibition at 0.25 h, 10 µM (CYP2C9) [%]	inhibition at 0.25 h, 10 µM (CYP2D6) [%]	inhibition at 0.25 h, 10 µM (CYP3A4) [%]	inhibition at 0.25 h, 10 µM (CYP1A2) [%]	Stability [4] [min]	Stability (Liver microsomes [5]) [min]	Stability (Liver microsomes [6]) [min]	clearance [7] [mL/min/kg]	half-life [8] [h]	Vd [9] [L/kg]	AUC [10] [µM·h]	Cmax [11] [nM]	F (Rattus norvegicus) [%]	pIC50 [12]	also measured
N#Cc1cc(-c2ccnc(Nc3ccc(-n4cnc(-c5ccccn5)n4)cc3)n2)cc(N2CCOCC2)c1	7.41	7.10	< 4.70	-2	-4	33	15	51	47	29	3	3	0.6	5.9	500	27	–	–
Fc1cc(-c2cc[nH]/c(=N/c3ccc(-n4cnc(N5CCOCC5)n4)cc3)n2)cc(N2CCOCC2)c1	–	–	< 4.70	–	–	–	–	–	–	–	–	–	–	–	–	–	7.27	pIC50 [13]: 9.09; Activity [14]: inactive; Activity [15]: inactive; Activity [16]: inactive; Activity [17]: inactive; Activity [18]: inactive; Activity [19]: inactive; Activity [20]: inactive; Activity [21]: inactive; Activity [22]: inactive; Activity [23]: inactive
c1cncc(-c2ncn(-c3ccc(Nc4nccc(-c5cccc(N6CCOCC6)c5)n4)cc3)n2)c1	7.01	–	< 4.70	–	–	–	–	–	–	–	–	–	–	–	–	–	–	–
N#C/C(=C1/Nc2ccccc2S1)c1ccnc(NCCc2cccnc2)n1	–	–	–	–	–	–	–	–	–	–	–	–	–	–	–	–	–	inhibition at 10 µM (Jurkat): 90%
Cc1ncn(-c2ccc(Nc3nccc(-c4cc(C#N)cc(N5CCOCC5)c4)n3)cc2)n1	7.27	7.10	< 4.70	–	–	–	–	–	–	–	–	–	–	–	–	–	7.05	Ratio IC50 [24]: > 135; Ratio IC50 [25]: > 135
c1cc(-c2ccnc(Nc3ccc(-n4ccnn4)cc3)n2)cc(N2CCOCC2)c1	6.91	6.44	< 4.70	–	–	–	–	–	–	–	–	–	–	–	–	–	–	–
Fc1cc(-c2ccnc(Nc3ccc(-n4cnc(N5CCOCC5)n4)cc3)n2)cc(N2CCOCC2)c1	7.00	–	–	75	4	89	70	21	41	26	20	2.4	2.5	1.4	300	45	–	PPB (Plasma [26]): 92%; PPB (Plasma [27]): 98%; PPB (Plasma [28]): 96%; PPB (Plasma [29]): 96%; PPB (Plasma [30]): 92%
CN1CCN(c2ncn(-c3ccc(Nc4nccc(-c5cc(F)cc(N6CCOCC6)c5)n4)cc3)n2)CC1	6.99	6.88	< 4.70	–	–	–	–	–	–	–	–	–	–	–	–	–	6.59	–
CS(=O)(=O)Nc1ccc(-c2ccnc(Nc3ccc(S(N)(=O)=O)cc3)n2)cc1	–	–	< 4.70	–	–	–	–	–	–	–	–	–	–	–	–	–	–	–
Cc1ncn(-c2ccc(Nc3nccc(-c4cccc(N5CCOCC5)c4)n3)cc2)n1	6.95	6.41	< 4.70	43	4	48	39	5	17	18	10	0.8	0.4	2	950	25	6.55	–
CS(=O)(=O)Nc1ccc(-c2ccnc(Nc3ccc(-n4ccnn4)cc3)n2)cc1	7.80	8.40	< 4.70	–	–	–	–	–	–	–	–	–	–	–	–	–	6.68	–
Cn1nnc(-c2ccc(Nc3nccc(-c4cc(C#N)cc(N5CCOCC5)c4)n3)cc2)n1	7.35	6.85	< 4.70	7	10	15	-1	26	11	17	44	1.9	3.3	0.24	70	14	–	–
NC(=O)c1ccc(Nc2nccc(-c3ccccc3)n2)cc1	–	–	< 4.70	–	–	–	–	–	–	–	–	–	–	–	–	–	–	–
